Source: ChEMBL document CHEMBL1156633, “Discovery of novel and long acting muscarinic acetylcholine receptor antagonists” (J Med Chem, 2008)
Activity calls are given as the source filed them. No cut-off for these calls is given here.

Columns and labels:
[1] = target: T1, Muscarinic acetylcholine receptor M1 (Homo sapiens, UniProt P11229); assay: Antagonist activity at human muscarinic acetylcholine M1 receptor expressed in CHO cells assessed as inhibition of acetylcholine-induced calcium mobilization by FLIPR assay; format: functional, cell-based
T1 sequence (P11229 whole entry): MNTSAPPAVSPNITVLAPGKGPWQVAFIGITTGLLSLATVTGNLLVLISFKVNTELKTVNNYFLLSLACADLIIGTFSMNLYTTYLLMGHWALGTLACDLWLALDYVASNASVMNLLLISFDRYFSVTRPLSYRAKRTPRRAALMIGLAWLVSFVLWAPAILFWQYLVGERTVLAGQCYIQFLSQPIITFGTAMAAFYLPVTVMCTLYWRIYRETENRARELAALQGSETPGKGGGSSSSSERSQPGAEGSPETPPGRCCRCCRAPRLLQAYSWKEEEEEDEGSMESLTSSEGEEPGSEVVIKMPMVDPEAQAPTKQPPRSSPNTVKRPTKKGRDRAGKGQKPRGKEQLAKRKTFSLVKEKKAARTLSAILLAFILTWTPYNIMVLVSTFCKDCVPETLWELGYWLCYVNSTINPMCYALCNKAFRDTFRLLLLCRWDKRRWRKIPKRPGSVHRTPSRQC
Outline: (§1)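 Readout: inhibition of acetylcholine-mediated intracellular Ca2+ mobilization in CHO cells expressing the human receptor subtype, reported as pIC50. Values are the mean of at least two determinations, standard deviation below 0.3 unless otherwise noted.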

[2] = target: T2, Muscarinic acetylcholine receptor M2 (Homo sapiens, UniProt P08172); assay: Antagonist activity at human muscarinic acetylcholine M2 receptor expressed in CHO cells coexpressed with Gqi5 assessed as inhibition of acetylcholine-induced calcium mobilization by FLIPR assay; format: functional, cell-based; outline: as §1
T2 sequence (P08172 whole entry): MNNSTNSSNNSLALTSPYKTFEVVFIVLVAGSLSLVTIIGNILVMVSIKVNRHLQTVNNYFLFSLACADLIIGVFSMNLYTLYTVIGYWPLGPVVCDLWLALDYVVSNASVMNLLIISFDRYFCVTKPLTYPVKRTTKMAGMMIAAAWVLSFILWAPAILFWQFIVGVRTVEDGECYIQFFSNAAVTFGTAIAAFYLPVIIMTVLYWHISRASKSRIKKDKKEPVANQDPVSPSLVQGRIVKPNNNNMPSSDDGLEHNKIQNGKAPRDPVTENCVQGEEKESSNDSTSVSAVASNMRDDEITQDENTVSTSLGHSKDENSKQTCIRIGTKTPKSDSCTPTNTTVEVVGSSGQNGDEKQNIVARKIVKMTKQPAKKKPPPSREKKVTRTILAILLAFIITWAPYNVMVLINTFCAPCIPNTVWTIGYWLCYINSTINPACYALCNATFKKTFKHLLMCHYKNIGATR

[3] = target: T3, Muscarinic acetylcholine receptor M3 (Homo sapiens, UniProt P20309); assay: Antagonist activity at human muscarinic acetylcholine M3 receptor expressed in CHO cells assessed as inhibition of acetylcholine-induced calcium mobilization by FLIPR assay; format: functional, cell-based
Outline: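 Readout: inhibition of acetylcholine-mediated intracellular Ca2+ mobilization in CHO cells stably expressing human recombinant M3 receptor, reported as pIC50. Values are the mean of at least two determinations, standard deviation below 0.3 unless otherwise noted.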

[4] = target: Muscarinic acetylcholine receptor M1 and M3 (Homo sapiens) (UniProt P20309+P11229); assay: Selectivity for human muscarinic acetylcholine M3 receptor over human muscarinic acetylcholine M1 receptor
Outline: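 Ratio of M1 to M3 potency from FLIPR functional assays measuring inhibition of acetylcholine-induced intracellular Ca²⁺ mobilization. The M3 assay used CHO cells stably expressing human recombinant M3 receptor; the M1 assay is described only as a FLIPR assay. pIC50 values are the mean of at least two determinations.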

[5] = target: T1, Muscarinic acetylcholine receptor M1; assay: Antagonist activity at human muscarinic acetylcholine M1 receptor expressed in CHO cells assessed as inhibition of acetylcholine-induced calcium mobilization by single concentration kinetic FLIPR assay; format: functional, cell-based; settings: read-out: pA2 (converted)
Outline: (§2)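 CHO cells stably expressing the human recombinant muscarinic receptor subtype, in a fluorometric imaging plate reader (FLIPR) assay. Read-out is inhibition of acetylcholine-mediated intracellular Ca2+ mobilization. Results are the mean of at least two determinations.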

[6] = target: T2, Muscarinic acetylcholine receptor M2; assay: Antagonist activity at human muscarinic acetylcholine M2 receptor expressed in CHO cells coexpressed with Gqi5 assessed as inhibition of acetylcholine-induced calcium mobilization by single concentration kinetic FLIPR assay; format: functional, cell-based; settings: read-out: pA2 (converted); outline: as §2
[7] = target: T3, Muscarinic acetylcholine receptor M3; assay: Antagonist activity at human muscarinic acetylcholine M3 receptor expressed in CHO cells assessed as inhibition of acetylcholine-induced calcium mobilization by single concentration kinetic FLIPR assay; format: functional, cell-based; settings: read-out: pA2 (converted); outline: as §2
[8] = target: T4, Substance-K receptor (Homo sapiens) (UniProt P21452); assay: Inhibition of NK2 receptor at 1 uM
T4 sequence (whole entry): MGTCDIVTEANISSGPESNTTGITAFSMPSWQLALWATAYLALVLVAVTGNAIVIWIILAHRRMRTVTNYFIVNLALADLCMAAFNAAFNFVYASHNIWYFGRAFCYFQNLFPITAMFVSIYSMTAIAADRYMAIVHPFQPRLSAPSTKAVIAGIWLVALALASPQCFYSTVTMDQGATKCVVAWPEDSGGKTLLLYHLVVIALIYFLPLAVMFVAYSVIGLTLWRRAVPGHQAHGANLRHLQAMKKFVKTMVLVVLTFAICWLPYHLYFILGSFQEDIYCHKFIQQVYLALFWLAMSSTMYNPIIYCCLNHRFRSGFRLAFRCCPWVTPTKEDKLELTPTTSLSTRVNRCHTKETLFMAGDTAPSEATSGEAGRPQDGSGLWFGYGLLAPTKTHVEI

Cavia porcellus [9] = assay: Inhibition of acetylcholine-induced bronchoconstriction in conscious Dunkin-Hartley guinea pig assessed as enhanced pause at 2.5 ug, intratracheally administered as single dose after 4 hrs
Cavia porcellus [10] = assay: Inhibition of acetylcholine-induced bronchoconstriction in conscious Dunkin-Hartley guinea pig assessed as enhanced pause at 2.5 ug, intratracheally administered as single dose after 24 hrs
[11] = Half life in Sprague-Dawley rat at 2.2 mg/kg, iv and 4.8 mg/kg, po; format: ADME, organism-based; settings: in vivo
[12] = Clearance in Sprague-Dawley rat at 2.2 mg/kg, iv and 4.8 mg/kg, po; format: ADME, organism-based; settings: in vivo
[13] = Volume of distribution at steady state in Sprague-Dawley rat at 2.2 mg/kg, iv and 4.8 mg/kg, po; format: ADME, organism-based; settings: in vivo, read-out: Vdss
[14] = Permeability across artificial membrane; format: ADME; settings: PAMPA; read-out: permeability
[15] = Antagonist activity at alpha1 nicotinic acetylcholine receptor; format: functional
[16] = Antagonist activity at alpha3 nicotinic acetylcholine receptor; format: functional
Cytochrome P450 2D6 = Cytochrome P450 2D6 (Homo sapiens, UniProt P10635); assay: Inhibition of CYP2D6; format: ADME
Cytochrome P450 2C19 = Cytochrome P450 2C19 (Homo sapiens, UniProt P33261); assay: Inhibition of CYP2C19; format: ADME
Cytochrome P450 2C9 = Cytochrome P450 2C9 (Homo sapiens, UniProt P11712); assay: Inhibition of CYP2C9; format: ADME
Mus musculus [17] = assay: Inhibition of methacholine-induced bronchoconstriction in conscious BALB/c mouse at 5 ug, intranasally administered as single dose after 5 hrs 15 mins; format: functional, organism-based
Outline: (§3)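 Conscious mice given a single intranasal dose of 5 µg/animal, then challenged with methacholine to induce bronchoconstriction. Inhibition of bronchoconstriction was assessed at set times after dosing.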

Mus musculus [18] = assay: Inhibition of methacholine-induced bronchoconstriction in conscious BALB/c mouse at 5 ug, intranasally administered as single dose after 24 hrs; format: functional; parameters: scale not given: the % may be the effect or the level left; outline: as §3
Mus musculus [19] = assay: Inhibition of methacholine-induced bronchoconstriction in conscious BALB/c mouse at 5 ug, intranasally administered as single dose after 48 hrs; format: functional; parameters: scale not given: the % may be the effect or the level left; outline: as §3
[20] = target: Muscarinic acetylcholine receptor M3 (Homo sapiens); assay: Selectivity for human muscarinic acetylcholine M3 receptor over human muscarinic acetylcholine M2 receptor

T3 sequence (P20309 whole entry): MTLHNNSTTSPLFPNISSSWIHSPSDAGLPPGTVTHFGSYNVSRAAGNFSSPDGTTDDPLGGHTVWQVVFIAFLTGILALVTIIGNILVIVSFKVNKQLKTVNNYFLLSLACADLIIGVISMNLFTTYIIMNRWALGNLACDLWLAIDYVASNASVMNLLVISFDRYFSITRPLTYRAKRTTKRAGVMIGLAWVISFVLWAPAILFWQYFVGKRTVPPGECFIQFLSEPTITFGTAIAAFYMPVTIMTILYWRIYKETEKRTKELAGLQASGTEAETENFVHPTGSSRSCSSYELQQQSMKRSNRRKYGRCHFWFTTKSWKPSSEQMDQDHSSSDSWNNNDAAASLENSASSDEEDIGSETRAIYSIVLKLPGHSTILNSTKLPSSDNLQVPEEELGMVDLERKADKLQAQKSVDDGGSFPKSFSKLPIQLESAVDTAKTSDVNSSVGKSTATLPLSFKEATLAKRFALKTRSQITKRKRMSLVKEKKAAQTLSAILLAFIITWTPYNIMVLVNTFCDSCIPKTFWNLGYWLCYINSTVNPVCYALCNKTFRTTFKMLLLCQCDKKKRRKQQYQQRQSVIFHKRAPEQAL
Chain of Muscarinic acetylcholine receptor M1 and M3 (Homo sapiens) (P20309 whole entry, looked up, one chain of several): as the sequence (P20309 whole entry) above
Chain of Cytochrome P450 2C9 (P11712 whole entry): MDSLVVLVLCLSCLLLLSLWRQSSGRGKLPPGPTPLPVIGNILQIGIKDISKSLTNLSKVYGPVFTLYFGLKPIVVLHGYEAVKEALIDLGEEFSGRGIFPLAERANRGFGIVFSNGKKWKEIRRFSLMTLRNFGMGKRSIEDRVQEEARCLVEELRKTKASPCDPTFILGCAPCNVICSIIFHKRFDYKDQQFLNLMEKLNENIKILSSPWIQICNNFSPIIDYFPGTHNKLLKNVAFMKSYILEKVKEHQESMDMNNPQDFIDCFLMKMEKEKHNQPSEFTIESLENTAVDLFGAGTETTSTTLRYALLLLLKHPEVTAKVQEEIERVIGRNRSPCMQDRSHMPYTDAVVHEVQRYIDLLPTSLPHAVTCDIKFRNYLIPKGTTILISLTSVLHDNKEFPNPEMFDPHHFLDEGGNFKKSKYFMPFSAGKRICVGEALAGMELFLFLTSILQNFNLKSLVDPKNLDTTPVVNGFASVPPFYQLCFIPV
Chain of Cytochrome P450 2C19 (P33261 whole entry): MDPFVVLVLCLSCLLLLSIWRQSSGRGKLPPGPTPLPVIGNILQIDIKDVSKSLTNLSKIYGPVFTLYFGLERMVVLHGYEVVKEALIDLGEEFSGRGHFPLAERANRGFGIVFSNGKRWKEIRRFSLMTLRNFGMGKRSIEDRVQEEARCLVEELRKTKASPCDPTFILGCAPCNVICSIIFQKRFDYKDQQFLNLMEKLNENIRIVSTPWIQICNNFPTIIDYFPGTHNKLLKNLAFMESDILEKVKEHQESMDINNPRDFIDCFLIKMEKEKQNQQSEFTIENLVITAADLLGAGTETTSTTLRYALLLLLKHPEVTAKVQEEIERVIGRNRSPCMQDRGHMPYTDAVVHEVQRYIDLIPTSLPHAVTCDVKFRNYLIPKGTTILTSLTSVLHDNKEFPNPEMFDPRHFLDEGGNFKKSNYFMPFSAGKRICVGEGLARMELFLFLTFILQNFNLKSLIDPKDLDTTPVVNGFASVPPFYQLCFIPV
Chain of Cytochrome P450 2D6 (P10635 whole entry): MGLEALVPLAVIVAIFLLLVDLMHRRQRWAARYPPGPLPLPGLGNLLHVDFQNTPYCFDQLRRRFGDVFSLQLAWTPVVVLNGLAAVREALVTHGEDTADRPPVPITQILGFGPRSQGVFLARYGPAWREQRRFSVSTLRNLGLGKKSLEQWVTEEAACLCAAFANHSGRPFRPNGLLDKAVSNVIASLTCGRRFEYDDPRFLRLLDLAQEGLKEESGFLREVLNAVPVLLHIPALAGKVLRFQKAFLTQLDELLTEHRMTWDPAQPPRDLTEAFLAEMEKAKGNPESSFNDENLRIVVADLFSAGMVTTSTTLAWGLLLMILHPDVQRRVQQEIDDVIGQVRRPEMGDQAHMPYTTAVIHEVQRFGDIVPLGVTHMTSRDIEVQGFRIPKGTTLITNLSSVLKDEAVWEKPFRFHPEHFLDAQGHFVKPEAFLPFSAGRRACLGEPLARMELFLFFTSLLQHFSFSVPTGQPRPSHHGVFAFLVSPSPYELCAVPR

CCOC(=O)c1ccc(NC(=O)N[C@@H](Cc2ccc(O)cc2)C(=O)NC2CCN(Cc3ccc(O)cc3)C2)cc1 (stereo not given in full)
IC50 [1]: 2000 nM | IC50 [2]: 158 nM | IC50 [3]: 20 nM | Selectivity ratio [4]: 100

Cc1cn2cc(CNC(=O)[C@H](Cc3ccc(O)cc3)NC(=O)Nc3ccc(C(=O)OC4CCCCC4)s3)[n+](Cc3ccc4ccccc4c3)c2s1.[I-]
Kb [5]: 0.316 nM | Kb [6]: 0.2 nM | Kb [7]: 0.0126 nM | Selectivity ratio [4]: 25 | inhibition [8]: 74% | inhibition (INH) (Cavia porcellus [9]): 93% | inhibition (INH) (Cavia porcellus [10]): 88%

CCOC(=O)c1ccc(NC(=O)N[C@H](Cc2ccc(O)cc2)C(=O)N[C@@H]2CCN(Cc3ccc(O)cc3)C2)cc1
IC50 [1]: 20000 nM | IC50 [2]: 20000 nM | IC50 [3]: 20000 nM

CCOC(=O)c1ccc(NC(=O)N[C@H](Cc2ccc(O)cc2)C(=O)N[C@H]2CCN(Cc3ccc(O)cc3)C2)cc1
IC50 [1]: 12600 nM | IC50 [2]: 5010 nM | IC50 [3]: 3160 nM

CC(C)OC(=O)c1ccc(NC(=O)N[C@@H](Cc2ccc(O)cc2)C(=O)N[C@H]2CCC[N+](C)(Cc3cccc(O)c3)C2)cc1.[I-] (stereo not given in full)
Kb [6]: 1 nM | half-life [11]: 1.1 h | clearance [12]: 15 mL/min/kg | Vd [13]: 0.55 L/kg | Papp [14]: < 0.3 ×10⁻⁶ cm/s | pIC50 [15]: 6.1 | pIC50 [16]: 6.1 | IC50 (Cytochrome P450 2D6): 3980 nM | IC50 (Cytochrome P450 2C19): > 10000 nM | IC50 (Cytochrome P450 2C9): > 10000 nM | Activity (Mus musculus [17]): Active | Activity (Mus musculus [18]): > 80% | Activity (Mus musculus [19]): > 30%

Cc1cn2cc(CNC(=O)[C@H](Cc3ccc(O)cc3)NC(=O)Nc3ccc(C(=O)OC(C)C)cc3)[n+](Cc3ccc4ccccc4c3)c2s1.O=C([O-])C(F)(F)F
Kb [5]: 0.794 nM | Kb [6]: 1.58 nM | Kb [7]: 0.0251 nM | pA2 [20]: 10.6 | Selectivity ratio [4]: 30 | Activity (Mus musculus [17]): Active | Activity (Mus musculus [18]): > 80% | Activity (Mus musculus [19]): > 60%

CCOC(=O)c1ccc(NC(=O)N[C@@H](Cc2ccc(O)cc2)C(=O)N[C@H]2CCN(Cc3ccc(O)cc3)C2)cc1
IC50 [1]: 1000 nM | IC50 [2]: 126 nM | IC50 [3]: 15.8 nM | Selectivity ratio [4]: 80

CCOC(=O)c1ccc(NC(=O)N[C@@H](Cc2ccc(O)cc2)C(=O)N[C@@H]2CCN(Cc3ccc(O)cc3)C2)cc1
IC50 [1]: 3980 nM | IC50 [2]: 1580 nM | IC50 [3]: 1580 nM
